Data reported in PMC3537910 (European journal of nuclear medicine and molecular imaging, 2012).
Where “and” joins values, the source holds several entries; their conditions need not be identical. Equal entries are not always repeated.

What was measured:
[1] = target: T1, mGluR1 (Rattus norvegicus, UniProt P23385); test: pharmacological validation: blocking of LY2428703 tracer specific binding; format: in vivo; settings: i.v. administration, LY2428703 as non-labeled tracer
[2] = target: T2, mGluR1 (Homo sapiens, UniProt Q13255); test: competition binding assay with 3H-LSN456066, human; settings: humans
[3] = LC-MS/MS rat brain kinetic analysis with non-labeled tracer; format: in vivo; settings: 10 μg/kg dose, 15 minutes
[4] = target: T2, mGluR1; format: cell-based; settings: from IC50 8.9 and 118 nM
How it was run: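 Calcium mobilization was measured in cells expressing individual human mGlu receptors (1, 2, 3, 4, 5, 7, 8). Agonism: % stimulation by test compound alone relative to maximal glutamate response. Antagonism: % inhibition of the EC90 glutamate response. Potentiation: % increase of an EC10 glutamate response relative to the ECmax response.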

[5] = metabolic stability in liver microsomes, mouse; format: in vitro ADME; settings: mouse hepatic microsomes, 30 minutes, n = 3
[6] = metabolic stability in liver microsomes, dog; format: in vitro ADME; settings: dog hepatic microsomes, 30 minutes, n = 3
[7] = target: human P-gp (Homo sapiens, UniProt P08183); test: P-gp substrate identification in MDCK cells transfected with wild-type MDR1; format: in vitro ADME
[8] = mouse, in vivo
[9] = metabolic stability in liver microsomes, rat; format: in vitro ADME; settings: rat hepatic microsomes, 30 minutes, n = 2
[10] = target: T1, mGluR1; test: mGluR1 occupancy experiment, non-labeled JNJ16259685 as tracer; format: in vivo; settings: oral administration
[11] = calibrated Mouse Brain Uptake Assay; settings: cMBUA
[12] = metabolic stability in liver microsomes, monkey; format: in vitro ADME; settings: monkey hepatic microsomes, 30 minutes, n = 2
[13] = target: mGluR5 (Rattus norvegicus, UniProt P31424); test: PET imaging, cross-reactivity with mGluR5 receptors; format: in vivo
[14] = one hour at 37 °C
[15] = target: ABCG2 (BCRP) (Mus musculus, UniProt Q7TMS5); settings: wild type vs knock-out mice, PET
[16] = target: T1, mGluR1; test: PET imaging, specific binding in rat brain; format: in vivo; settings: baseline vs blocked scans
[17] = LogD7.4 measurement in octanol; format: physicochemical; settings: n = 6
[18] = test system: ABCB1 (P-gp); settings: wild type vs knock-out mice, PET
[19] = reference compound; cited from earlier work
[20] = MDCK monolayers overexpressing human P-gp
[21] = rat brain, 30 minutes after injection
[22] = rat cerebellum, 30 minutes after injection
[23] = rat, 30 minutes after injection
[24] = tissue without blood, mean of two measurements

Sequence of human P-gp (P08183 whole entry): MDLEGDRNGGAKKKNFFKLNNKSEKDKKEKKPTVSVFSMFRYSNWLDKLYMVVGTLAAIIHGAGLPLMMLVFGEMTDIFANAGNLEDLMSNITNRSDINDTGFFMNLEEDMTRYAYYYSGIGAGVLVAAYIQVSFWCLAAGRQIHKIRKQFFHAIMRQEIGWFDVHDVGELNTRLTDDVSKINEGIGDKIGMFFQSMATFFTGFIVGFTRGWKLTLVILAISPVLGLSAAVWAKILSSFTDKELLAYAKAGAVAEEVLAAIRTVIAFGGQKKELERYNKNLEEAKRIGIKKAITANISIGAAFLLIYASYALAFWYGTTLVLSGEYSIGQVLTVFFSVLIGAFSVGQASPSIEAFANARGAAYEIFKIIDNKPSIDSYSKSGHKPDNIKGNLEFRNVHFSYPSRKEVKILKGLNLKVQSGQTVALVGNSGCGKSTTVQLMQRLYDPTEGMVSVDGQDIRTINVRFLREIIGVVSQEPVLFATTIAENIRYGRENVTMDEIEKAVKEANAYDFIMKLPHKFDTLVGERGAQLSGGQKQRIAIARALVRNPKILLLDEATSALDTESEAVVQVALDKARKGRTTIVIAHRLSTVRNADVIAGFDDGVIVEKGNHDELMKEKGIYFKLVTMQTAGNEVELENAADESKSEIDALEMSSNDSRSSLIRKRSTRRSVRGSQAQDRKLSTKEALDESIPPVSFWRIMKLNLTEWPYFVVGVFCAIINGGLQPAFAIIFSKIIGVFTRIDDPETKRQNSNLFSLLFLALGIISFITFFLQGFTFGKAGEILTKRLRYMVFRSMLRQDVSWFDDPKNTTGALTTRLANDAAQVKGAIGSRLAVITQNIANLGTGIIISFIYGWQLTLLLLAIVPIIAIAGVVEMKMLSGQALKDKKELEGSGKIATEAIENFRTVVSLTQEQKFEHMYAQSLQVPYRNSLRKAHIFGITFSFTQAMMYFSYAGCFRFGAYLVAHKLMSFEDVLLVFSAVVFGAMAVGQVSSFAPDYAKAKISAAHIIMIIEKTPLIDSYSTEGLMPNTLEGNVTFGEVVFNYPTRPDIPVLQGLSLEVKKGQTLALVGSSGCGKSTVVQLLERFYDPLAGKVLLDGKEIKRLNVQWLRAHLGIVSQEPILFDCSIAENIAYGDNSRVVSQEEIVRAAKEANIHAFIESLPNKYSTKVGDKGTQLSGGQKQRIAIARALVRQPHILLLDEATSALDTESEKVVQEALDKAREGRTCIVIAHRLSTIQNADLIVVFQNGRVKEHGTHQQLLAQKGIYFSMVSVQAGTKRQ
T1 sequence (P23385 19-1199): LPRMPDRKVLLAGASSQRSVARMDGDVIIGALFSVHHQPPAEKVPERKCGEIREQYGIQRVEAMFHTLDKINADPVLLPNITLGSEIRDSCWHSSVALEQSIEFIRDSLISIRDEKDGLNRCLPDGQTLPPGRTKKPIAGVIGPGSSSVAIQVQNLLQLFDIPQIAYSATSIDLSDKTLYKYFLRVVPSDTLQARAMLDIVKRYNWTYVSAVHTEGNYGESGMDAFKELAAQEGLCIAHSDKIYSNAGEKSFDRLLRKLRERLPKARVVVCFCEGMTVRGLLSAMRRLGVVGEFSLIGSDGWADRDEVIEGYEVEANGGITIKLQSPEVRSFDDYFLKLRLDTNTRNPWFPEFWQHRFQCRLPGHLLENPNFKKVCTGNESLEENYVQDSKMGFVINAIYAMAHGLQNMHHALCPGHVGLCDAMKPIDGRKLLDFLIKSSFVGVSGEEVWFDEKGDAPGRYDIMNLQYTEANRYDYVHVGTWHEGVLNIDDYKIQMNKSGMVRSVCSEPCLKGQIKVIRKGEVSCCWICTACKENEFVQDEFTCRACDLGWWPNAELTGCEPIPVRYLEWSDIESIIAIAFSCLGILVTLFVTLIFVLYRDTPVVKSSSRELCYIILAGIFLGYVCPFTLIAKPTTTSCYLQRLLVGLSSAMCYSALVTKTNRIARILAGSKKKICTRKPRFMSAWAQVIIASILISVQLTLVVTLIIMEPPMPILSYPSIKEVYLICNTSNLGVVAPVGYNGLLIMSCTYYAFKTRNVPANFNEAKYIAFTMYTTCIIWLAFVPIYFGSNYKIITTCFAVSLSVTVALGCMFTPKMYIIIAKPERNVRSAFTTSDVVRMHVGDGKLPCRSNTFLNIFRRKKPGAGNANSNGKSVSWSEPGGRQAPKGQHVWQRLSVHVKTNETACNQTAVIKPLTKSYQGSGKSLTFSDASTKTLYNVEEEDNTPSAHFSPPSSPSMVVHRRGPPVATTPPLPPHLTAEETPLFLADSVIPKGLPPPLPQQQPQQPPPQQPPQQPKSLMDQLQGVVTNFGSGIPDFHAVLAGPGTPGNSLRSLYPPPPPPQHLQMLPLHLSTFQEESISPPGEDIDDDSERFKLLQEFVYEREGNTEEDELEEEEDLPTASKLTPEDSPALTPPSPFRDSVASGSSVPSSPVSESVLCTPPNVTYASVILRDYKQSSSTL
Sequence of mGluR5 (P31424 21-1203): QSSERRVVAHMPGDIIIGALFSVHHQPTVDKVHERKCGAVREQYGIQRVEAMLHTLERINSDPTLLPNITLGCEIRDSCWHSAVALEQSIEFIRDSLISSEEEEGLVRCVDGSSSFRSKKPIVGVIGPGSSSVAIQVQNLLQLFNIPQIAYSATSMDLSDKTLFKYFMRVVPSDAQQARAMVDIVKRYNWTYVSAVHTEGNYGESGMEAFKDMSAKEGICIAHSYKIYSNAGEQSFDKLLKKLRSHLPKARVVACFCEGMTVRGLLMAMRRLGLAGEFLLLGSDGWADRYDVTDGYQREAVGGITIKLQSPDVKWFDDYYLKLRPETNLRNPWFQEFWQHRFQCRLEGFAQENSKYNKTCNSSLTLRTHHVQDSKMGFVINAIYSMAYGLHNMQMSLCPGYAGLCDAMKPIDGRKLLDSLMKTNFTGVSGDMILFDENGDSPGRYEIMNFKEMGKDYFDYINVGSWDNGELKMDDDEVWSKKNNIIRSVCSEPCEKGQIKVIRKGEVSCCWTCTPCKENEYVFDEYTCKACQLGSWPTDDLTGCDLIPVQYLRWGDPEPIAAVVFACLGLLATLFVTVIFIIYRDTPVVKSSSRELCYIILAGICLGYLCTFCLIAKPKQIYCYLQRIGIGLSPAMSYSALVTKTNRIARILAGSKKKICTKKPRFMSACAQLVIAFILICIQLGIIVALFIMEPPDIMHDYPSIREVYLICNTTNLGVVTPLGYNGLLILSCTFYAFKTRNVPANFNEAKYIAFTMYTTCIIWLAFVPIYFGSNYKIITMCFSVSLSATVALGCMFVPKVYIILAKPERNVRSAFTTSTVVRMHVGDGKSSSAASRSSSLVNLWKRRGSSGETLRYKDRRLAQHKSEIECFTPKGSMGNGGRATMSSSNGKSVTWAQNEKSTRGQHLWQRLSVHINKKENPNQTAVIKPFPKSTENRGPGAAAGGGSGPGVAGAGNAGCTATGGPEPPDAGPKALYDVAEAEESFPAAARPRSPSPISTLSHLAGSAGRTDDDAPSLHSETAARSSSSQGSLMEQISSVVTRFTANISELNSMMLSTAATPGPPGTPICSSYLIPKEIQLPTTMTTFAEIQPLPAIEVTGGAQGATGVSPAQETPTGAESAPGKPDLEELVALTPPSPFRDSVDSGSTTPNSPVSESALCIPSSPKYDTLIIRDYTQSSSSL
T2 sequence (Q13255 19-1194): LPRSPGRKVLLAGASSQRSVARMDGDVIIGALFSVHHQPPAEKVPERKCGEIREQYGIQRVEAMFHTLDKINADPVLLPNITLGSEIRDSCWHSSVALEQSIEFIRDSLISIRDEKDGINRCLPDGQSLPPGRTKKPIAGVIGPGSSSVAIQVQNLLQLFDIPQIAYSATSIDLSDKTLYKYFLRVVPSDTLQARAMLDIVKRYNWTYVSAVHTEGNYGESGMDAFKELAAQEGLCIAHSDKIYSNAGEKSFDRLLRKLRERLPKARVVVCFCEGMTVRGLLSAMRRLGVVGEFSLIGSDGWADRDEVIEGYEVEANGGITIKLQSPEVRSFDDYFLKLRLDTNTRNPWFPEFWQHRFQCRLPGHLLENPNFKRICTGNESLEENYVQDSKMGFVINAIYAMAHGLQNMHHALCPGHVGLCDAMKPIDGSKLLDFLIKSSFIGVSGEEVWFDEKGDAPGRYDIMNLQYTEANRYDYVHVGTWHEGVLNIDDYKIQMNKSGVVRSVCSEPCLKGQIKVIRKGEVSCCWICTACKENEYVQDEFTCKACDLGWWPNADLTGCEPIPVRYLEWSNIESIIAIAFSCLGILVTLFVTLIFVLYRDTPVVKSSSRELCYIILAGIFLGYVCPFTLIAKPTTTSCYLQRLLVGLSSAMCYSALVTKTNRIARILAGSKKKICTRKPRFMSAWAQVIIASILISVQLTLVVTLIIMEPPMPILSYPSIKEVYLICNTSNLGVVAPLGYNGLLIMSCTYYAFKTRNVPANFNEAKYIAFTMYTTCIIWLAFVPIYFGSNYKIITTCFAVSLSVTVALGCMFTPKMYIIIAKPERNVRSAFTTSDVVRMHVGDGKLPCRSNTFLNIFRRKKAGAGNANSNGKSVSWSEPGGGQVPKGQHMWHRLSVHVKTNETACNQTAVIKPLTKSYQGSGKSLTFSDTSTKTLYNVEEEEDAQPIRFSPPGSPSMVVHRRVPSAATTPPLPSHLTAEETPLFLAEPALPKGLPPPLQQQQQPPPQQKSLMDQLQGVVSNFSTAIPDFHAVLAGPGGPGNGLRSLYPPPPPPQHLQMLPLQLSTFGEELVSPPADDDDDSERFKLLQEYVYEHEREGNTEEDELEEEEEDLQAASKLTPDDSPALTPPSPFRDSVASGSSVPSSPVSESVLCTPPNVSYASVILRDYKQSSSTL

## COC1CCC(C(=O)c2ccc3nc4c(cc3c2)CCCO4)CC1 (stereo not drawn) [JNJ16259685]
[1]
  in vivo mGluR1 ED50: 1.4 ± 0.1 mg/kg

## COc1ccc(-c2nsc(NC(=O)[C@@H]3C[C@H]3C)c2C)cc1 [LY2428703]
[2]
  affinity of LY2428703 relative to LSN2606428: about 20 fold
[3]
  tracer level in rat cerebellum: 330 % SUV
[4]
  affinity for mGluR1 relative to mGluR5: > 10 fold
[5]
  percent of compound metabolized: 79.5 ± 14.7%
[6]
  percent of compound metabolized: 65.0 ± 15.5%
[7]; [20]
  B-A/A-B flux ratio: ~ 1.0
  P-gp substrate identification: not a P-gp substrate
[7]; MDCK monolayers, n=8
  mass balance recovery: 108 ± 10%
  passive permeability coefficient: 62 ± 3 ×10⁻⁶ cm/s and 60 ×10⁻⁶ cm/s
[8]
  clearance from brain, percent loss in concentration from five to 60 minutes: > 95%
  clearance from plasma, percent loss in concentration from five to 60 minutes: > 95%
[9]
  percent of compound metabolized: 91.1 ± 3.4%
[10]
  rat mGluR1 occupancy: dose-dependently occupied
[11]
  dose distributed to brain as percent of cardiac output: 84%
[11]; mouse
  blood-brain barrier permeability coefficient: 19 ×10⁻⁶ cm/s
[11]; mouse, over the 10-fold range of doses
  percent of dose delivered to the brain: 1.2–1.6% and 1.6 ± 0.2%
[12]
  percent of compound metabolized: 90.1 ± 3.1%

## Cc1nc(C#Cc2cccnc2)cs1 [MTEP, 3-((2-Methyl-4-thiazolyl)ethynyl)pyridine, reference compound]
[13]; 5 mg/kg, rat, n=2
  effect of pretreatment on forebrain uptake of 11C-LY2428703: not affected

## Cc1c(-c2ccc(O[11CH3])cc2)nsc1NC(=O)[C@@H]1C[C@H]1C [^11C-LY2428703]
[14]
  stability in rat whole blood and brain homogenates: no biotransformation products were detected
[15]
  substrate for ABCG2 transporter at the blood-brain barrier: not a substrate
cerebellum/brain, cerebellum/plasma, brain/plasma
  regional concentration ratios of the radiometabolite: < 1.0
[21]
  parent radioligand, % of brain radioactivity: 82.7%
  radiometabolite, % of brain radioactivity: 17.2%
[22]
  parent radioligand, % of cerebellar radioactivity: 96.2% and > 96%
  radiometabolite, % of cerebellar radioactivity: ~ 3.5% and 3.7% and 3–4%
Rat plasma, 30 minutes after injection
  parent radioligand, % of plasma radioactivity: 75%
[23]
  %SUV concentration of parent in brain: 49 %SUV
  %SUV concentration of parent in cerebellum: 156 %SUV
  %SUV concentration of parent in plasma: 122 %SUV
  %SUV concentration of parent in urine: 2.7 %SUV
  %SUV concentration of the major radiometabolite in brain: 10.2 %SUV
  %SUV concentration of the major radiometabolite in cerebellum: 6.1 %SUV
  %SUV concentration of the major radiometabolite in plasma: 38.5 %SUV
  %SUV concentration of the major radiometabolite in urine: 161 %SUV
  parent concentration ratio brain/plasma: < 1.0
  parent concentration ratio cerebellum/brain: 3.2 and 3.2–3.5
  parent concentration ratio cerebellum/plasma: 1.3
[24]
  parent radioligand in brain: 48 %SUV
  parent radioligand in cerebellum: 169 %SUV
  parent radioligand, % of brain activity: 82.5%
  parent radioligand, % of cerebellar activity: 95.8%
  radiometabolite in brain: 9.5 %SUV
  radiometabolite in cerebellum: 5.6 %SUV
  radiometabolite, % of brain activity: 16.5%
  radiometabolite, % of cerebellar activity: 3.3%
[13]; rats pretreated with MTEP 5 mg/kg
  affinity for mGluR5s in vivo (PET): negligible affinity
[16]
  PET signal in rat cerebellum: large specific and displaceable signal
[17]
  LogD7.4: 4.02 ± 0.09
[18]
  substrate for ABCB1 transporter at the blood-brain barrier: not a substrate

## [3H]O[3H] [tritiated water]
[19]
  brain levels, percent of the dose: 1.9 ± 0.2%
